Screening data (PubChem BioAssay)
TRPC4 inh: inhibitors of mouse TRPC4 channel; Q9QUQ5; HEK293 TRPC4beta/mu-opioid, DAMGO-evoked Fluo4 calcium flux; active compounds read low; B-score at 10 µM; AID 2247; 0.39% of 300,000 active;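 active means B-score over 3 SD under the library average, no early fluorescence shift, positive overall ratio signal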
Target sequence (Q9QUQ5 whole entry, looked up): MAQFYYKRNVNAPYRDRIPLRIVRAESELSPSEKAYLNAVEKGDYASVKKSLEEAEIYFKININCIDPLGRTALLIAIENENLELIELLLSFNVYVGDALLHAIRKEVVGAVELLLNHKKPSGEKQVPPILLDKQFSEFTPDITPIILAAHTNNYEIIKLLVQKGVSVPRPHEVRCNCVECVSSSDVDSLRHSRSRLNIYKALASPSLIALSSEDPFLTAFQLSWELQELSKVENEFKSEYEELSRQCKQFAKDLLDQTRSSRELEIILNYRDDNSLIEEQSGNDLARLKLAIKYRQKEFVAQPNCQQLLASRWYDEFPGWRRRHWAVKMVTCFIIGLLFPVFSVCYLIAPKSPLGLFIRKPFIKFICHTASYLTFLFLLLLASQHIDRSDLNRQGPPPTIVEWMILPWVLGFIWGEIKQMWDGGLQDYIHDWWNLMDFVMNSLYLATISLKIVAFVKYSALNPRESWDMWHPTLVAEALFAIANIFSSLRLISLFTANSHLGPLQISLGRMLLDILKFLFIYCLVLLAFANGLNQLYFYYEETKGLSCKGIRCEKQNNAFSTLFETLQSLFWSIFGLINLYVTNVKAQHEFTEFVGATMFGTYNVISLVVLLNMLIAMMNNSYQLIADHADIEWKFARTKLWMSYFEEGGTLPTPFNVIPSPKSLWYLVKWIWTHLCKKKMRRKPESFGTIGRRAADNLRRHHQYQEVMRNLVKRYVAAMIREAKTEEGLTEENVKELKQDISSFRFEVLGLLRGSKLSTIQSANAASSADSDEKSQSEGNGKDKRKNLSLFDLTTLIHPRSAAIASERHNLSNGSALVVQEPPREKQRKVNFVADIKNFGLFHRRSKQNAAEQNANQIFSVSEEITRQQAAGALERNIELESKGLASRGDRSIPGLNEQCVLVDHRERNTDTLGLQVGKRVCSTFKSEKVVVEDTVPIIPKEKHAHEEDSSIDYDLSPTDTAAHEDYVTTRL
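Test system – stable TRPC4beta/mu-opioid receptor HEK293 cells · Probe or stimulus – DAMGO, a submaximal dose followed by a maximal one · Dosing – one concentration per compound · Signal – Fluo4 calcium fluorescence by kinetic imaging, 5 s 1 Hz baseline · Evaluation – per-well B score of integrated baseline-normalized Fluo4 ratio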
TRPC6 activator: activators of mouse TRPC6 channel; 0.13% of 310,000 active; HEK293-TRPC6 membrane potential dye fluorescence; active compounds read high; B-score at 10 µM;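 active means B-score of the integrated fluorescence ratio above library mean plus 3 SD, and starting fluorescence ratio within library mean plus 5 SD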;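 further: higher score means more depolarization so channel activation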
TRPC6 inh: inhibitors of mouse TRPC6 channel. Q61143. HEK293-TRPC6, membrane potential dye, ACh-evoked depolarization; active compounds read low. B-score at 10 µM. 1.1% of 310,000 active. AID 2553;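 active means B-score under library mean minus 3 SD, initial fluorescence not abnormally high, positive integrated signal ratio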;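 further: B-score derived from integrated fluorescence ratio over the kinetic read; more negative B-score means stronger inhibition of depolarization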
TRPC4 PAM: allosterically enhances the mouse TRPC4 cation channel. Q9QUQ5. HEK293 TRPC4beta/mu-opioid, DAMGO EC20, Fluo-4 Ca2+ flux; active compounds read high. B-score at 10 µM. 0.42% of 310,000 active;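 active means B-score of calcium response area above 5 SD of library B-scores, with initial fluorescence ratio within 5 SD of library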;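 further: B-score of integrated fluorescence ratio over time as area under calcium response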
TRPC4 act: opens the mouse TRPC4 cation channel; 0.49% of 310,000 active; Q9QUQ5; AID 2237; B-score at 10 µM; HEK293 TRPC4beta/mu-opioid, Fluo4 calcium fluorescence; active compounds read high;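 active means B-score above 5 SD of library B-scores, and initial fluorescence ratio not above library mean plus 5 SD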;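 further: positive B-score marks a calcium rise read as TRPC4 activation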
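Assay system – TRPC4beta and mu-opioid receptor HEK293 stable cells · Measured by – Fluo4 fluorescence, kinetic · Schedule – dye loading 45 min room temperature, 110 s kinetic read · Read-out – B-scored integrated calcium fluorescence ratio · Controls – buffer and maximal DAMGO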
Kir21 inh: inhibitors of mouse Kir2.1 inward-rectifier potassium channel; B-score at 10 µM; HEK293-Kir2.1, FluxOR thallium flux fluorescence; active compounds read low; 0.85% of 310,000 active;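 active means fluorescence ratio B-score at or below minus 3 SD of library scores, with starting-brightness B-score within 2 SD, cut at about -4.2 in these data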;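 further: channel flux triggered by added potassium and thallium sulfate stimulus; B-score of peak minus minimum fluorescence over baseline after thallium stimulus; more negative B-score means stronger Kir2.1 block with less thallium influx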
* = called active by the depositor; ! = not confirmed by another sample. This is a sample that favours compounds with a hit; in the whole collection about 2.9% have one here.

What do the screens show for `Cc1ncsc1CCOC(=O)c1cccc([N+](=O)[O-])c1`?
TRPC4 inh: -6*!; TRPC6 activator: inactive; TRPC6 inh: inactive; TRPC4 PAM: inactive; TRPC4 act: inactive; Kir21 inh: 0.66

What do the screens show for `CCN1CCN(c2ccc(S(=O)(=O)N3CCOCC3)cc2NC(=O)C(C)Oc2cccc(Cl)c2)CC1` (stereo not given)?
TRPC4 inh: inactive; TRPC6 activator: inactive; TRPC6 inh: inactive; TRPC4 PAM: inactive; TRPC4 act: 101*; Kir21 inh: 2.4

How did NNC(=O)CS(=O)(=O)c1ccc(Cl)cc1 do in these assays?
TRPC4 inh: inactive; TRPC6 activator: inactive; TRPC6 inh: inactive; TRPC4 PAM: inactive; TRPC4 act: inactive; Kir21 inh: 0.95

Results for CCC(Sc1nc2ncccc2[nH]1)C(=O)NCCc1ccccc1 (stereo not given) ?
TRPC4 inh: inactive; TRPC6 activator: inactive; TRPC6 inh: inactive; TRPC4 PAM: inactive; TRPC4 act: inactive; Kir21 inh: -0.68

How did CC(=O)OCCc1[nH]c2ccccc2c1C do in these assays?
TRPC4 inh: inactive; TRPC6 activator: inactive; TRPC6 inh: inactive; TRPC4 PAM: inactive; TRPC4 act: inactive; Kir21 inh: 1.2

What do the screens show for `CC(OC(=O)Cn1cnc2c1c(=O)n(C)c(=O)n2C)C(=O)Nc1ccc(Cl)cc1` (stereo not given)?
TRPC4 inh: -8*; TRPC6 activator: inactive; TRPC6 inh: inactive; TRPC4 PAM: inactive; TRPC4 act: inactive; Kir21 inh: 0.29

Results for CCOC(=O)[C@@H]1C(c2c(OC)cc(OC)cc2OC)=NO[C@@H]1C(=O)OCC ?
TRPC4 inh: inactive; TRPC6 activator: inactive; TRPC6 inh: inactive; TRPC4 PAM: inactive; TRPC4 act: inactive; Kir21 inh: 2.5

Results for CCc1cc2c(SCC(=O)N(C)C3CCS(=O)(=O)C3)ncnc2s1 (stereo not given) ?
TRPC4 inh: inactive; TRPC6 activator: inactive; TRPC6 inh: inactive; TRPC4 PAM: 28*; TRPC4 act: inactive; Kir21 inh: -0.38

What do the screens show for `Cc1ccc(-n2cc(CN3CCNC(=O)CC3)c(-c3cccc(C)c3)n2)cc1`?
TRPC4 inh: inactive; TRPC6 activator: inactive; TRPC6 inh: inactive; TRPC4 PAM: inactive; TRPC4 act: inactive; Kir21 inh: 0

What do the screens show for `COc1ccc(C(CNC(=O)C(=O)Nc2ccc3c(c2)OCCO3)N2CCN(C)CC2)cc1` (stereo not given)?
TRPC4 inh: inactive; TRPC6 activator: inactive; TRPC6 inh: inactive; TRPC4 PAM: inactive; TRPC4 act: inactive; Kir21 inh: -0.88

What do the screens show for `Cc1nc2c3cc(Cl)ccc3n(CCN3CCCCC3)c2s1`?
TRPC4 inh: -6*; TRPC6 activator: inactive; TRPC6 inh: inactive; TRPC4 PAM: inactive; TRPC4 act: inactive; Kir21 inh: -2.5

Results for Cc1ccc(C(CNS(=O)(=O)c2ccc([N+](=O)[O-])cc2)N2CCN(C)CC2)cc1 (stereo not given) ?
TRPC4 inh: -6*; TRPC6 activator: inactive; TRPC6 inh: inactive; TRPC4 PAM: inactive; TRPC4 act: inactive; Kir21 inh: -1.1

Results for Cc1ccc(C2(CCNCc3ccco3)CCOC(C(C)C)C2)cc1 (stereo not given) ?
TRPC4 inh: inactive; TRPC6 activator: inactive; TRPC6 inh: inactive; TRPC4 PAM: inactive; TRPC4 act: inactive; Kir21 inh: -4.3*

Results for N=c1c(C(=O)NCCc2ccccc2)cc2c(=O)n3ccccc3nc2n1CC1CCCO1 (stereo not given) ?
TRPC4 inh: inactive; TRPC6 activator: inactive; TRPC6 inh: -5.1*; TRPC4 PAM: inactive; TRPC4 act: inactive; Kir21 inh: 0.24

Results for COCCCn1c(N)c(-c2nc3ccccc3n2C)c2nc3ccccc3nc21 ?
TRPC4 inh: inactive; TRPC6 activator: inactive; TRPC6 inh: inactive; TRPC4 PAM: inactive; TRPC4 act: 74*; Kir21 inh: -1

What do the screens show for `CC(c1ccccc1)N(CCC(c1ccccc1)C1CCOC(C)(C)C1)C(=O)c1ccco1` (stereo not given)?
TRPC4 inh: inactive; TRPC6 activator: inactive; TRPC6 inh: inactive; TRPC4 PAM: inactive; TRPC4 act: inactive; Kir21 inh: -6*

How did CC(C)Cc1ccc(C(C)C(=O)Nc2ccc(O)cc2)cc1 (stereo not given) do in these assays?
TRPC4 inh: inactive; TRPC6 activator: inactive; TRPC6 inh: inactive; TRPC4 PAM: inactive; TRPC4 act: 52*; Kir21 inh: -0.47

How did COc1ccc(C(CCNCc2ccc(N(C)C)cc2)c2ccccc2)cc1 (stereo not given) do in these assays?
TRPC4 inh: inactive; TRPC6 activator: inactive; TRPC6 inh: inactive; TRPC4 PAM: inactive; TRPC4 act: 104*; Kir21 inh: -2.3

How did CC(C)CCSc1nc2[nH]ncc2c(=O)[nH]1 do in these assays?
TRPC4 inh: inactive; TRPC6 activator: inactive; TRPC6 inh: inactive; TRPC4 PAM: inactive; TRPC4 act: inactive; Kir21 inh: 1.8

What do the screens show for `O=S(=O)(c1ccc(Cl)cc1)N1CCCC1c1nc(-c2ccc(Cl)cc2)no1` (stereo not given)?
TRPC4 inh: inactive; TRPC6 activator: inactive; TRPC6 inh: inactive; TRPC4 PAM: inactive; TRPC4 act: inactive; Kir21 inh: -1.1

How did CCCCN(CC)CCNC(=O)c1cc2cc3ccc(Cl)cc3nc2o1 do in these assays?
TRPC4 inh: inactive; TRPC6 activator: inactive; TRPC6 inh: inactive; TRPC4 PAM: 13*; TRPC4 act: 103*; Kir21 inh: -0.91

Results for COc1ccc(C2(C)NC(=O)N(CC(=O)Nc3cccnc3Cl)C2=O)cc1 (stereo not given) ?
TRPC4 inh: inactive; TRPC6 activator: inactive; TRPC6 inh: inactive; TRPC4 PAM: inactive; TRPC4 act: inactive; Kir21 inh: 0.1

How did O=C(NNc1cc(Br)c(O)c(Br)c1)c1ccccc1 do in these assays?
TRPC4 inh: inactive; TRPC6 activator: inactive; TRPC6 inh: inactive; TRPC4 PAM: inactive; TRPC4 act: inactive; Kir21 inh: -0.31

How did COc1ccc(Cc2c3cc(OC)c(OC)cc3cc[n+]2C)cc1OC do in these assays?
TRPC4 inh: inactive; TRPC6 activator: inactive; TRPC6 inh: inactive; TRPC4 PAM: inactive; TRPC4 act: inactive; Kir21 inh: 0.13

Results for CC(C(=O)NCCS(=O)(=O)c1ccc(Br)cc1)S(=O)(=O)c1ccc(Cl)cc1 (stereo not given) ?
TRPC4 inh: inactive; TRPC6 activator: inactive; TRPC6 inh: inactive; TRPC4 PAM: inactive; TRPC4 act: inactive; Kir21 inh: -0.02

What do the screens show for `Cc1c(C)n(Cc2ccccc2)c2ncnc(NN)c12`?
TRPC4 inh: inactive; TRPC6 activator: inactive; TRPC6 inh: inactive; TRPC4 PAM: inactive; TRPC4 act: inactive; Kir21 inh: 0.35

How did Cc1cc(Cl)ccc1OC(C)C(=O)Nc1ccccc1N1CCOCC1 (stereo not given) do in these assays?
TRPC4 inh: inactive; TRPC6 activator: inactive; TRPC6 inh: inactive; TRPC4 PAM: 22*; TRPC4 act: inactive; Kir21 inh: 0.76
